# Test results taken from ChEMBL document CHEMBL4020842, “Discovery of N1-(4-((7-Cyclopentyl-6-(dimethylcarbamoyl)-7 H-pyrrolo[2,3- d]pyrimidin-2-yl)amino)phenyl)- N8-hydroxyoctanediamide as a Novel Inhibitor Targeting Cyclin-dependent Kinase 4/9 (CDK4/9) and Histone Deacetlyase1 (HDAC1) against Malignant Cancer” (J Med Chem, 2018).
# The source made the active and inactive calls. The rule behind the calls is not given here.
# How the values were obtained:
# [1] = Apparent volume of distribution at steady state in Sprague-Dawley rat at 20 mg/kg, iv administered as single dose by HPLC analysis; assay type: ADME, organism-based; settings: in vivo, read-out: Vdss(app)
# [2] = test system: A549; assay: Induction of apoptosis in human A549 cells assessed as live cells at 10 uM after 48 hrs by annexin V-FITC/propidium iodide staining based flow cytometry (reference value: 92.7%); assay type: functional
# [3] = test system: A549; assay: Induction of apoptosis in human A549 cells assessed as live cells at 1 uM after 48 hrs by annexin V-FITC/propidium iodide staining based flow cytometry (reference value: 92.7%); assay type: functional
# [4] = Cmax in Sprague-Dawley rat at 20 mg/kg, iv administered as single dose by HPLC analysis; assay type: ADME, organism-based; parameters: dose 20 mg/kg, route intravenous; settings: in vivo
# [5] = test system: T47D; assay: Induction of apoptosis in human T47D cells assessed as live cells at 5 uM after 48 hrs by annexin V-FITC/propidium iodide staining based flow cytometry (reference value: 85.3%); assay type: functional
# [6] = target: Cyclin-dependent kinase 5/CDK5 activator 1 (Homo sapiens) (UniProt Q00535+Q15078); assay: Inhibition of recombinant human full length N-terminal 6His-tagged CDK5/N-terminal GST-tagged p35 co-expressed in baculovirus infected sf21 cells at 1 uM using histone H1 substrate in presence of [gamma33P]ATP after 10 mins by scintillation counting method relative to control
# Chain of Cyclin-dependent kinase 5/CDK5 activator 1 (Homo sapiens) (Q00535 whole entry): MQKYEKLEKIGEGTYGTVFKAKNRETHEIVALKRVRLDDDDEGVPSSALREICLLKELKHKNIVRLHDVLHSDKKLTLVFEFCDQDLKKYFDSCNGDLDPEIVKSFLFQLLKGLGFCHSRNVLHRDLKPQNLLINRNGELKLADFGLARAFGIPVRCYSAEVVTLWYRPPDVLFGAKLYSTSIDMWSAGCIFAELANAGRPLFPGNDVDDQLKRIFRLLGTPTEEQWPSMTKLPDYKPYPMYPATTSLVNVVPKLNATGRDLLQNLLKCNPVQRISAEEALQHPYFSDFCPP
# Chain of Cyclin-dependent kinase 5/CDK5 activator 1 (Homo sapiens) (Q15078 99-307 partner limits assumed): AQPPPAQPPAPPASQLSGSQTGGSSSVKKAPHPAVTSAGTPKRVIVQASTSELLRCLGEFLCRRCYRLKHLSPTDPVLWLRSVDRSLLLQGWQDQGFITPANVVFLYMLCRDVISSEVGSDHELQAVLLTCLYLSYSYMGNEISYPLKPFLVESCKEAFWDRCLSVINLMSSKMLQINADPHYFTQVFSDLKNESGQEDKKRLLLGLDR
# [7] = test system: NCI-H460; assay: Downregulation of Cyclin-D1 protein expression in human NCI-H460 cells after 48 hrs by Western blot method; assay type: functional, cell-based
# In short: (§1)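 Treated cells were lysed and CDK4 and cyclin D1 protein levels were assessed by Western blot.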
# [8] = test system: MDA-MB-231; assay: Cell cycle arrest in human MDA-MB-231 cells assessed as accumulation at G0/G1 phase at 625 nM after 24 hrs by propidium iodide staining based flow cytometry; assay type: functional
# In short: (§2)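 Cells were exposed for 24 h to a range of concentrations (625 nM, 2.5 and 10 µM), with DMSO vehicle as control. They were then stained with propidium iodide and analysed by flow cytometry to obtain the percentages of cells in G0/G1, S and G2 phases.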
# [9] = test system: A549; assay: Downregulation of CDK4 protein expression in human A549 cells after 48 hrs by Western blot method; assay type: functional, cell-based
# [10] = test system: MDA-MB-231; assay: Induction of apoptosis in human MDA-MB-231 cells assessed as live cells at 5 uM after 48 hrs by annexin V-FITC/propidium iodide staining based flow cytometry (reference value: 98.1%); assay type: functional
# [11] = target: CDK6/cyclin D3 (Homo sapiens) (UniProt P30281+Q00534); assay: Inhibition of recombinant human full length N-terminal 6His-tagged CDK6/N-terminal GST-tagged Cyclin-D3 co-expressed in sf21 cells at 1 uM using histone H1 substrate in presence of [gamma33P]ATP after 10 mins by scintillation counting method relative to control
# [12] = test system: A549; assay: Induction of apoptosis in human A549 cells assessed as late apoptotic cells at 5 uM after 48 hrs by annexin V-FITC/propidium iodide staining based flow cytometry (reference value: 0.88%); assay type: functional
# [13] = target: CDK4/CDK9 (Homo sapiens) (UniProt P11802+P50750); assay: Inhibition of CDK4/CDK9 in human Hep3B cells assessed as reduction in Rb phosphorylation at Ser807/811 residues at 1 uM after 48 hrs by Western blot method; assay type: cell-based
# Chain of CDK4/CDK9 (Homo sapiens) (P11802 whole entry, looked up): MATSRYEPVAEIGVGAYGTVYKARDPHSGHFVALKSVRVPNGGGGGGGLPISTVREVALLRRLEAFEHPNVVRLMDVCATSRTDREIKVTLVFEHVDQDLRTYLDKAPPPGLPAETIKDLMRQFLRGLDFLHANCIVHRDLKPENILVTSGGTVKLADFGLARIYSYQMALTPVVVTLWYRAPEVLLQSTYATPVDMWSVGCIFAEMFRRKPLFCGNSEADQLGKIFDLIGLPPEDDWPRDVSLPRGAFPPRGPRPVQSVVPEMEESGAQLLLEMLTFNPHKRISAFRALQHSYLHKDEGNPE
# Chain of CDK4/CDK9 (Homo sapiens) (P50750 whole entry, looked up): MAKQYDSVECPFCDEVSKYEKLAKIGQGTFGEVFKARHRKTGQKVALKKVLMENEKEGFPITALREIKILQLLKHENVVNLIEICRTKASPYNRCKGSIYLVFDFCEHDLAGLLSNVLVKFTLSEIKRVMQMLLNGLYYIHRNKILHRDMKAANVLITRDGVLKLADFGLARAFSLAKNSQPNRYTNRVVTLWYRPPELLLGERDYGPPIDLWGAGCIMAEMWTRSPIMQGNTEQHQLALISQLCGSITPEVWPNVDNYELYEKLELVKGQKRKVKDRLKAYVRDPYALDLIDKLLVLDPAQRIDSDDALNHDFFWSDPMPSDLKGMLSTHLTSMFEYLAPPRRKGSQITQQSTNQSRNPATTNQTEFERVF
# [14] = test system: HepG2; assay: Induction of apoptosis in human HepG2 cells assessed as early apoptotic cells at 5 uM after 48 hrs by annexin V-FITC/propidium iodide staining based flow cytometry (reference value: 0.3%); assay type: functional
# [15] = Aqueous solubility in water at 1 mg using acid formulation sonicated for 24 hrs and incubated under unstirred condition for 24 hrs by HPLC method; assay type: physicochemical
# [16] = AUC (0 to infinity) in Sprague-Dawley rat at 20 mg/kg, ip administered as single dose by HPLC analysis; assay type: ADME, organism-based; parameters: dose 20 mg/kg, time infinity, route intraperitoneal; settings: in vivo
# [17] = MRT (0 to infinity) in Sprague-Dawley rat at 20 mg/kg, iv administered as single dose by HPLC analysis; assay type: ADME, organism-based; settings: in vivo
# [18] = test system: HepG2; assay: Cell cycle arrest in human HepG2 cells assessed as accumulation at G2 phase at 2.5 to 10 uM after 24 hrs by propidium iodide staining based flow cytometry; assay type: functional; in short: as §2
# [19] = Cmax in Sprague-Dawley rat at 20 mg/kg, ip administered as single dose by HPLC analysis; assay type: ADME, organism-based; parameters: dose 20 mg/kg, route intraperitoneal; settings: in vivo
# [20] = test system: A549; assay: Cell cycle arrest in human A549 cells assessed as accumulation at G0/G1 phase at 625 nM after 24 hrs by propidium iodide staining based flow cytometry; assay type: functional; in short: as §2
# [21] = test system: HepG2; assay: Cell cycle arrest in human HepG2 cells assessed as decrease in S-phase at 625 nM after 24 hrs by propidium iodide staining based flow cytometry; assay type: functional; in short: as §2
# [22] = test system: MDA-MB-231; assay: Induction of apoptosis in human MDA-MB-231 cells assessed as late apoptotic cells at 1 uM after 48 hrs by annexin V-FITC/propidium iodide staining based flow cytometry (reference value: 1.53%); assay type: functional
# [23] = test system: A549; assay: Induction of apoptosis in human A549 cells assessed as early apoptotic cells at 10 uM after 48 hrs by annexin V-FITC/propidium iodide staining based flow cytometry (reference value: 0.41%); assay type: functional
# [24] = test system: HepG2; assay: Induction of apoptosis in human HepG2 cells assessed as live cells at 5 uM after 48 hrs by annexin V-FITC/propidium iodide staining based flow cytometry (reference value: 96.7%); assay type: functional
# [25] = test system: Mus musculus; assay: Toxicity in Balb/c mouse assessed as overt signs of toxicity at 45 to 130 mg/kg, ip for 16 consecutive days; assay type: organism-based; settings: in vivo
# [26] = target: CDK3/Cyclin E (Homo sapiens) (UniProt P24864+Q00526); assay: Inhibition of recombinant human full length C-terminal 6His-tagged CDK3/N-terminal GST-tagged Cyclin-E co-expressed in baculovirus infected sf21 cells at 1 uM relative to control
# Chain of CDK3/Cyclin E (Homo sapiens) (P24864 whole entry, looked up): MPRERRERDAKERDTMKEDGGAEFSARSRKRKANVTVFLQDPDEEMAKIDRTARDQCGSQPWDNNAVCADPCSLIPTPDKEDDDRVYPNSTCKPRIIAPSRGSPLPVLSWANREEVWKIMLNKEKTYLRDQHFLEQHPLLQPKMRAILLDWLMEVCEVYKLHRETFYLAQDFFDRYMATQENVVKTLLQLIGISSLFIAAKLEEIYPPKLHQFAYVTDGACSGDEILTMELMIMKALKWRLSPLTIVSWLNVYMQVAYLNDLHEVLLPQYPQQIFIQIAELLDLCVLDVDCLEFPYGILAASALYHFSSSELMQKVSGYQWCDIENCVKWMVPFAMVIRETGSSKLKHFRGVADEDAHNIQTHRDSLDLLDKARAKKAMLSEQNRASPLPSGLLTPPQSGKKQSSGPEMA
# Chain of CDK3/Cyclin E (Homo sapiens) (Q00526 whole entry, looked up): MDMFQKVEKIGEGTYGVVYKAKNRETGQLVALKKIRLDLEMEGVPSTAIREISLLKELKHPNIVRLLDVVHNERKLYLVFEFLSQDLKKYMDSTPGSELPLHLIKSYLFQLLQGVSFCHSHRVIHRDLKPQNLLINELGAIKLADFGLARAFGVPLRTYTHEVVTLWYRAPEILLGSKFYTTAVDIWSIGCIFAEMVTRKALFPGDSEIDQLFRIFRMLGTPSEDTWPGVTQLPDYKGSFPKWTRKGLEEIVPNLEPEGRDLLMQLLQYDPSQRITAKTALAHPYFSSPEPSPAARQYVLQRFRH
# [27] = test system: HepG2; assay: Downregulation of Cyclin-D1 protein expression in human HepG2 cells after 48 hrs by Western blot method; assay type: functional, cell-based; in short: as §1
# [28] = target: Vascular endothelial growth factor receptor 3 (Homo sapiens, UniProt P35916); assay: Inhibition of recombinant human N-terminal GST-tagged FLT4 (800-end residues) expressed in baculovirus infected sf21 cells
# Chain of Vascular endothelial growth factor receptor 3 (P35916 whole entry): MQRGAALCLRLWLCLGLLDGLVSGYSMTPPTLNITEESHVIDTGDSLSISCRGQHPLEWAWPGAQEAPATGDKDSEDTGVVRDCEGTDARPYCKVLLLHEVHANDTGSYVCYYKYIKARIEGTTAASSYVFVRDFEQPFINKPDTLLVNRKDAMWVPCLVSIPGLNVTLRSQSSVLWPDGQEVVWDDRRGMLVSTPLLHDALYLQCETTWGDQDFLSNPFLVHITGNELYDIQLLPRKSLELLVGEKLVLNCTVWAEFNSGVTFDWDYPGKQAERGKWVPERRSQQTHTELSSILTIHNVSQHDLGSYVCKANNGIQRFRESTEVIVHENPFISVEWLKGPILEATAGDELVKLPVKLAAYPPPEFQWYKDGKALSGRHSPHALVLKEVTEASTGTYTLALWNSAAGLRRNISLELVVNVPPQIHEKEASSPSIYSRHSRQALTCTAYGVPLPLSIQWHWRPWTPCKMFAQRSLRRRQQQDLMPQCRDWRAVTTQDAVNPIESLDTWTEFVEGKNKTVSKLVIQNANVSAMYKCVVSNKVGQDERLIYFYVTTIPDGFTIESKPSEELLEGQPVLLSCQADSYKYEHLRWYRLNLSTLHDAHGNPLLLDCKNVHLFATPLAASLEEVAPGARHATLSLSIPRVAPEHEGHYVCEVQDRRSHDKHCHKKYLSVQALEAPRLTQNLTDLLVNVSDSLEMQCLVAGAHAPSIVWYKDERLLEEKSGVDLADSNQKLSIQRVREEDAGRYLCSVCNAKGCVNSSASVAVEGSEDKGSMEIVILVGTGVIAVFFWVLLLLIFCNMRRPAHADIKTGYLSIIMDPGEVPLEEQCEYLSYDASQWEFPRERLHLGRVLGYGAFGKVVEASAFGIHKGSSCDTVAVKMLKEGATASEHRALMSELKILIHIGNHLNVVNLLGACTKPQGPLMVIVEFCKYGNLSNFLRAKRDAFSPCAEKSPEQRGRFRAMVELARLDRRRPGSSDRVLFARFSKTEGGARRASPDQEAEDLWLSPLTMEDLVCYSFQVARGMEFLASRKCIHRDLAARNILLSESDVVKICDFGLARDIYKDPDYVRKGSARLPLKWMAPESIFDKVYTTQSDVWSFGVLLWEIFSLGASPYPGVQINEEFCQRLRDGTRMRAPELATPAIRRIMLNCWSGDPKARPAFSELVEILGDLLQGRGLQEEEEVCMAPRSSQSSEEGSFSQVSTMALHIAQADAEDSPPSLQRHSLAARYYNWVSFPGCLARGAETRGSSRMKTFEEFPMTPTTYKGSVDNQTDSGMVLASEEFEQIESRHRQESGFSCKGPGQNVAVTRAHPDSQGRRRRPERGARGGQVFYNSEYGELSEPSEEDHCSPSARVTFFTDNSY
# [29] = test system: MDA-MB-231; assay: Cytotoxicity against human MDA-MB-231 cells assessed as reduction in cell viability after 72 hrs by CCK8 assay; assay type: functional, cell-based; settings: MDA-MB-231, 72 h
# [30] = target: Histone deacetylase 1 (Homo sapiens, UniProt Q13547); assay: Inhibition of HDAC1 in human A549 cells assessed as increase in acetylated-histone H3 level at 1 to 5 uM after 48 hrs by Western blot method; assay type: cell-based
# Chain of Histone deacetylase 1 (Q13547 whole entry): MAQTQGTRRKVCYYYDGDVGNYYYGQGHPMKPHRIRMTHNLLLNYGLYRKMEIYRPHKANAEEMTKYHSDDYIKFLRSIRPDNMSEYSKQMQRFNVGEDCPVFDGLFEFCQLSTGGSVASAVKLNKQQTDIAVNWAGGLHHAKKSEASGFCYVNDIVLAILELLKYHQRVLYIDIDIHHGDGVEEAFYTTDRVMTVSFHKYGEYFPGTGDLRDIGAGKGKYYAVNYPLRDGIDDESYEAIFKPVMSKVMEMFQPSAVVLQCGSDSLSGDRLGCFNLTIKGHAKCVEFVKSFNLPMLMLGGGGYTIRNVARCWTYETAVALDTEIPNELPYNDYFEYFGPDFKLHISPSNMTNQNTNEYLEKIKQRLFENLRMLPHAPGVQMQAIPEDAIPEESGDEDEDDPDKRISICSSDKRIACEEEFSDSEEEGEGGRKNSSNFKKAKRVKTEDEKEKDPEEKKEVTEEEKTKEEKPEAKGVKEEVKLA
# [31] = target: Aurora kinase A (Homo sapiens, UniProt O14965); assay: Inhibition of recombinant human full length C-terminal 6His-tagged Aurora-A expressed in baculovirus infected sf21 cells using kemptide substrate in presence of [gamma33P]ATP after 10 mins by scintillation counting method
# Chain of Aurora kinase A (O14965 whole entry): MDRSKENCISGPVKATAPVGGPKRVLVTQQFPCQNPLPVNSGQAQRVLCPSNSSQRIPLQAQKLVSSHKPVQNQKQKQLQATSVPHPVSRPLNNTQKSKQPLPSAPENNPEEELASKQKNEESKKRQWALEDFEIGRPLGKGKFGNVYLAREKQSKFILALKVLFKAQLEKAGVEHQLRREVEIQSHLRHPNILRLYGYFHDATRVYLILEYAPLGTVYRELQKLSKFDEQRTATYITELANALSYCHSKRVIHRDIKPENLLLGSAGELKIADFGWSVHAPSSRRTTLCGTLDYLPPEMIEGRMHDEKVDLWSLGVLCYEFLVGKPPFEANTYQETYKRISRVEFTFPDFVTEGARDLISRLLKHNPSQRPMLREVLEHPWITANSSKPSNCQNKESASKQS
# [32] = test system: MDA-MB-231; assay: Induction of apoptosis in human MDA-MB-231 cells assessed as caspase-3 cleavage after 48 hrs by Western blot method; assay type: functional, cell-based
# In short: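 Cells were treated with or without test agent, alongside a control, for 48h. They were then lysed and analysed by Western blot for Bcl-2 protein and cleaved caspase 3.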
structure (smiles),measurement,setting,value
CN(C)C(=O)c1cc2cnc(Nc3ccc(NC(=O)CCCCCCC(=O)NO)cc3)nc2n1C1CCCC1,Vd,[1],49 L/kg
same,Activity,[2],59.8%
same,Activity,[3],90.9%
same,Cmax,[4],3850 ng/mL
same,Activity,[5],76.5%
same,inhibition,[6],72%
same,Activity,[7],Dose-dependent effect
same,Activity,[8],Active
same,Activity,[9],Dose-dependent effect
same,Activity,[10],90.3%
same,inhibition,[11],70%
same,Activity,[12],13%
same,inhibition,[13],Active
same,Activity,[14],7.31%
same,solubility,[15],Insoluble
same,AUC(0-inf),[16],2130 ng·h/mL
same,MRT inf,[17],14.1 h
same,Activity,[18],Active
same,Cmax,[19],360 ng/mL
same,Activity,[20],Active
same,Activity,[21],Active
same,Activity,[22],1.97%
same,Activity,[23],5.95%
same,Activity,[24],76.4%
same,Activity,[25],Non-Toxic
same,inhibition,[26],68%
same,Activity,[27],Dose-dependent effect
same,IC50,[28],43 nM
same,IC50,[29],1860 nM
same,inhibition,[30],Active
same,IC50,[31],12 nM
same,Activity,[32],Active
